# Test results as given in ChEMBL document CHEMBL1154892, “Saponins and polyphenols from Fadogia ancylantha (makoni tea)” (J Nat Prod, 2010).
# Calls of active or inactive are those of the source. No cut-off for these calls is given here.
# Assays:
# Escherichia coli [1] = test: Antibacterial activity against Escherichia coli ATCC 8739 after 48 hrs by broth microdilution method; type: functional, organism-based
# In short: (§1)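 Broth microdilution in 96-well plates, in duplicate, per NCCLS (2001), ATCC strains. MBC taken as lowest concentration at which no microbial cell survived after 48 h incubation (bacteria) or 5 days (yeast and mold).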
# Bacillus spizizenii [2] = test: Antibacterial activity against Bacillus spizizenii ATCC 6633 after 48 hrs by broth microdilution method; type: functional; settings: ATCC 6633, 48 h; in short: as §1
# Escherichia coli [3] = test: Antibacterial activity against Escherichia coli ATCC 8739 after 24 hrs by broth microdilution method; type: functional
# In short: (§2)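 Broth microdilution in 96-well plates, in duplicate, following NCCLS (2001); ATCC Gram-positive and Gram-negative bacteria, a yeast and a mold. MIC taken as lowest concentration inhibiting microbial growth after 24 h.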
# Aspergillus niger [4] = test: Antifungal activity against Aspergillus niger ATCC 16404 after 5 days by broth microdilution method; type: functional; in short: as §1
# Pseudomonas aeruginosa [5] = test: Antibacterial activity against Pseudomonas aeruginosa ATCC 9027 after 24 hrs by broth microdilution method; type: functional; in short: as §2
# [6] = test system: Staphylococcus epidermidis; test: Antibacterial activity against Staphylococcus epidermidis ATCC 12228 after 24 hrs by broth microdilution method; type: functional; settings: ATCC 12228, 24 h; in short: as §2
# Pseudomonas aeruginosa [7] = test: Antibacterial activity against Pseudomonas aeruginosa ATCC 9027 after 48 hrs by broth microdilution method; type: functional; in short: as §1
# Candida albicans [8] = test: Antifungal activity against Candida albicans ATCC 10231 after 24 hrs by broth microdilution method; type: functional; settings: ATCC 10231, 24 h; in short: as §2
# Aspergillus niger [9] = test: Antifungal activity against Aspergillus niger ATCC 16404 after 24 hrs by broth microdilution method; type: functional; settings: ATCC 16404, 24 h; in short: as §2
# [10] = test system: Staphylococcus epidermidis; test: Antibacterial activity against Staphylococcus epidermidis ATCC 12228 after 48 hrs by broth microdilution method; type: functional; settings: ATCC 12228, 48 h; in short: as §1
# [11] = test system: Radical scavenging activity; test: Antioxidant activity assessed as DPPH radical scavenging activity after 10 mins; type: functional
# In short: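 Methanolic sample solution added to DPPH solution (0.025 g/L in MeOH, prepared daily); vehicle alone in control tubes; absorbance read at 515 nm 10 min after start. α-Tocopherol positive control. Triplicate runs; EC50 calculated by Litchfield and Wilcoxon method.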
# Candida albicans [12] = test: Antifungal activity against Candida albicans ATCC 10231 after 5 days by broth microdilution method; type: functional; in short: as §1
# Staphylococcus aureus [13] = test: Antibacterial activity against Staphylococcus aureus ATCC 6538 after 24 hrs by broth microdilution method; type: functional; settings: ATCC 6538, 24 h; in short: as §2
# Bacillus spizizenii [14] = test: Antibacterial activity against Bacillus spizizenii ATCC 6633 after 24 hrs by broth microdilution method; type: functional; settings: ATCC 6633, 24 h; in short: as §2
# Staphylococcus aureus [15] = test: Antibacterial activity against Staphylococcus aureus ATCC 6538 after 48 hrs by broth microdilution method; type: functional; settings: ATCC 6538, 48 h; in short: as §1
Compound,MBC (Escherichia coli [1]),MBC (Bacillus spizizenii [2]) [µg/mL],MIC (Escherichia coli [3]),MBC (Aspergillus niger [4]),"MIC (Pseudomonas aeruginosa [5]; ATCC 9027, 24 h) [µg/mL]",MIC [6] [µg/mL],MBC (Pseudomonas aeruginosa [7]),MIC (Candida albicans [8]) [µg/mL],MIC (Aspergillus niger [9]) [µg/mL],MBC [10] [µg/mL],EC50 [11] [µg/mL],MBC (Candida albicans [12]),MIC (Staphylococcus aureus [13]) [µg/mL],MIC (Bacillus spizizenii [14]) [µg/mL],MBC (Staphylococcus aureus [15]) [µg/mL],"MIC (Escherichia coli [3]; ATCC 8739, 24 h) [µg/mL]",MIC (Pseudomonas aeruginosa [5]),"MBC (Pseudomonas aeruginosa [7]; ATCC 9027, 48 h) [µg/mL]","MBC (Candida albicans [12]; ATCC 10231, 120 h) [µg/mL]","MBC (Aspergillus niger [4]; ATCC 16404, 120 h) [µg/mL]"
O=c1cc(-c2ccc(O)c(O)c2)oc2cc(O[C@@H]3O[C@H](CO)[C@@H](O)[C@H](O)[C@H]3O)ccc12,inactive,1000,inactive,inactive,4000,500,inactive,4000,1000,4000,28.4,inactive,2000,1000,4000,–,–,–,–,–
Cc1c(C)c2c(c(C)c1O)CC[C@@](C)(CCC[C@H](C)CCC[C@H](C)CCCC(C)C)O2 [ALPHA-TOCOPHEROL],–,–,–,–,–,–,–,–,–,–,10.1,–,–,–,–,–,–,–,–,–
O=C(CCc1ccc(O)cc1)c1ccc(O[C@@H]2O[C@H](CO)[C@@H](O)[C@H](O)[C@H]2O)cc1O [CONFUSOSIDE],inactive,1000,–,inactive,–,1000,inactive,4000,120,2000,> 1000,inactive,4000,120,4000,2000,inactive,–,–,–
O=C(CCc1ccc(O)cc1)c1ccc(O)cc1O [DAVIDIGENIN],inactive,500,–,inactive,2000,250,–,1000,120,500,> 1000,–,120,120,500,4000,–,4000,2000,–
O=c1c(O[C@@H]2O[C@H](CO)[C@@H](O)[C@H](O)[C@H]2O)c(-c2ccc(O)c(O)c2)oc2cc(O)cc(O)c12 [ISOQUERCETIN],inactive,2000,inactive,–,–,1000,inactive,4000,2000,4000,20.4,inactive,4000,1000,4000,–,inactive,–,–,4000
